Source: PubChem (The Scripps Research Institute Molecular Screening Center)
CHRM5 agonist: CHRM5 agonism in calcium assay; P08912; CHO-K1 hM5 cells, Fluo-8 calcium fluorescence; 0% DMSO wells, 100% maximal acetylcholine response; activation, % at 3 µM; actives 0.19% (n = 360,000);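 active = activation above the run's mean over test compounds plus 3 SD, cut at about 23% in these data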;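 also: signal is peak over basal fluorescence ratio across the kinetic read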
Target sequence (P08912 whole entry, looked up): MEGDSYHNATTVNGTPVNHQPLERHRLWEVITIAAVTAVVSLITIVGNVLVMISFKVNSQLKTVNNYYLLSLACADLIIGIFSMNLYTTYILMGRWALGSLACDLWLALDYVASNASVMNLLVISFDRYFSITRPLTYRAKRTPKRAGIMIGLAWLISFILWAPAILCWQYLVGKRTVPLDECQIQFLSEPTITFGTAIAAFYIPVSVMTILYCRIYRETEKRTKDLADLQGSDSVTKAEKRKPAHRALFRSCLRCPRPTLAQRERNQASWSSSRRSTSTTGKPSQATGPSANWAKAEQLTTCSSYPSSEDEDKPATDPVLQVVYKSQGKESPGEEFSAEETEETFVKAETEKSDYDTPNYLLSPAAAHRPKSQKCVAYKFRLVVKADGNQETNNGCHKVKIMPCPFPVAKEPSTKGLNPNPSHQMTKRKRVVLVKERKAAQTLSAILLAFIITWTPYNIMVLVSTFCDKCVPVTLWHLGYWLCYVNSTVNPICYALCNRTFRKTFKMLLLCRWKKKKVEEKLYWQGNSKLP
CHRM4 antagonist: antagonists of human muscarinic M4 receptor (CHRM4); actives 0.73% (n = 360,000); inhibition, % at 3 µM; CHO-hM4 cells, ACh EC80, Fluo-8 calcium fluorescence; P08173;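 active = inhibition above its plate's cutoff, the mean inhibition of sample wells plus 3 SD, cut at about 27% in these data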;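 also: 0% = acetylcholine EC80 with DMSO and 100% = DMSO without agonist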
CHRM5 PAM: positive allosteric modulators of human muscarinic M5 receptor | CHO-K1 hM5, Fluo-8 calcium, ACh EC20 PAM; 0% = ACh EC20, 100% = ACh EC100 | activation, % at 3 µM | actives 0.3% (n = 360,000) | AID 624038;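 active = activation above the run cutoff, the mean activation of all test compounds plus 3 SD, cut at about 18% in these data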
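system = human M5 receptor in CHO-K1 cells | compound = one concentration, 3 µM final (nominal) | schedule = Post-acetylcholine fluorescence recording 140 s | signal = Fluo-8 calcium dye fluorescence, kinetic read | benchmarks = low control EC20 acetylcholine (0%), high control EC100 acetylcholine (100%) | repeats = singlicate, one well per test compound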
CHRM4 PAM: positive allosteric modulators of human muscarinic M4 receptor. P08173. AID 624126. CHO-K1 hM4/Gqi5, Fluo-8 calcium fluorescence, ACh EC20; 0% = ACh EC20, 100% = maximal ACh. activation, % at 3 µM. actives 0.4% (n = 360,000);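 active = activation above its plate's cutoff, the mean activation of sample wells plus 3 SD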
M5 antag: blocks acetylcholine activation of human M5 receptor | inhibition, % at 3 µM | actives 0.59% (n = 360,000) | P08912 | CHO-hM5 cells, Fluo-8 calcium fluorescence, ACh EC80;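 active = inhibition above a per-plate cutoff, the mean of that plate's test compounds plus 3 SD, cut at about 27% in these data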;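 also: 0% = acetylcholine EC80 with DMSO and 100% = DMSO without agonist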
CHRM4 agonist: CHRM4 agonism in calcium assay; CHO-K1 hM4/Gqi5, Fluo-8 calcium fluorescence; vehicle 0%, full acetylcholine response 100%; P08173; activation, % at 3 µM; actives 0.14% (n = 360,000); AID 624127;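 active = activation above the run mean over all test wells plus 3 SD, cut at about 32% in these data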;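 also: peak over basal fluorescence ratio per well then scaled between controls; 0% = DMSO wells and 100% = acetylcholine at EC100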
An asterisk follows results filed as active. Most compounds without a hit are left out; they make up all but 1.9% or so of the library.

SMILES	CHRM5 agonist	CHRM4 antagonist	CHRM5 PAM	CHRM4 PAM	M5 antag	CHRM4 agonist
Fc1ccc(Nc2nc(-c3ccncc3)nc3ccccc23)cc1	2	2	3	24*	4	2
CCOC(=O)CS(=O)(=O)c1nc(-c2ccccc2)cc(C(F)(F)F)n1	-11	38*	9	-8	15	2
COC(=O)c1ccc(/C=C(\C#N)c2nc3ccccc3s2)cc1	4	-2	1	2	-6	6
CCOc1ccc(OCCC(=O)OCC(=O)Nc2cccc(S(=O)(=O)N3CCCCC3)c2)cc1	3	2	-34	-5	16	15
CCC1Oc2ccc(C)cc2N(CC(=O)N(Cc2ccc(C)o2)C2CC(C)(C)NC(C)(C)C2)C1=O (stereo not drawn)	-12	5	-8	-11	1	1
CCN(CC)S(=O)(=O)c1ccc2oc(C(=O)Nc3ccc(OC)cc3OC)c(C)c2c1	0	-1	3	2	-8	1
CCCCn1nnnc1NCc1cccnc1	6	-6	-2	11	31*	2
C=C(C)COc1ccc(-c2ncnc(C(F)(F)F)c2-c2ccc(OC)cc2)c(O)c1	-5	25	-14	-15	24	8
COCCNC(=O)c1cccc(OC2CCN(Cc3ccc(C(C)C)cc3)CC2)c1	-20	20	-33	-17	12	3
COc1ccc(C(C)(O)c2nc(-c3ccc(OC)c(OC)c3)cs2)cc1 (stereo not drawn)	0	-17	3	25*	3	1
COc1ccc(Cl)cc1Cn1c(C)c(C(=O)NCc2ccc(C#N)cc2)sc1=O	5	12	-10	-16	3	7
O=C(c1ccc(S(=O)(=O)N2CCC(c3nc4ccccc4[nH]3)CC2)cc1)N1CCOCC1	-1	11	-1	-10	4	0
O=C(NCc1ccccc1F)C1CCN(C(=O)c2sccc2-n2cccc2)CC1	-6	-7	-5	-2	5	2
Cc1cc(C(=O)CSc2nc3ccccc3[nH]2)c(C)n1CC1CCCO1 (stereo not drawn)	10	66*	-23	-17	60*	35*
COc1ccc(CN(CC(=O)NCc2ccc3c(c2)OCO3)C(=O)c2csnn2)cc1	-2	3	0	-6	2	4
COc1ccc(OC)c(-c2cc(C(=O)N/N=C/c3ccc(F)cc3)c3ccccc3n2)c1	-3	2	-14	-8	19	-1
CC1(C(=O)Nc2ccc3c(c2)OCCO3)CCN1C(=O)Cc1ccc(-c2ccccc2)cc1 (stereo not drawn)	6	15	-14	-4	30*	10
COC(=O)[C@H](Cc1ccc(O)cc1)NCCCn1cnc(C(=O)Nc2ccc(C)c(C)c2)n1	6	0	-6	-3	1	14
N=C1/C(=C/c2cccn2Cc2ccc(F)cc2)C(=O)N=C2SC=CN12	-5	-9	-1	-3	6	7
Cc1cccc(C2Nc3ccccc3C(=O)N2NC(=O)c2ccc([N+](=O)[O-])cc2)n1 (stereo not drawn)	1	3	5	9	-2	-1
CCOc1ccc(NS(=O)(=O)c2ccc(C(=O)NCC(c3ccco3)N3CCCC3)cc2)cc1 (stereo not drawn)	12	-15	5	-1	6	34*
COc1ccc(C)cc1NC(=O)C(OC(=O)C1=NNC(=O)CC1)c1ccccc1 (stereo not drawn)	1	0	-3	0	11	1
COc1ccc(-n2c(C)nc3c(cnn3-c3ccc(C)c(C)c3)c2=O)cc1	1	31*	-1	-11	4	1
Cc1cccc(OCc2nnc(SCC(=O)N(c3ccccc3)C3CCS(=O)(=O)C3)o2)c1 (stereo not drawn)	-1	2	2	5	6	5
Cc1cc(C)c(C#N)c(SCC(=O)c2ccccc2)n1	-7	-4	-7	26*	8	3
SMILES	CHRM5 agonist	CHRM4 antagonist	CHRM5 PAM	CHRM4 PAM	M5 antag	CHRM4 agonist
O=C(CCS(=O)(=O)c1ccc(Br)s1)Nc1ccccc1Br	-2	-2	2	1	6	1
CN1CCN(C(c2ccccc2)c2ccc(Cl)cc2)CC1 (stereo not drawn)	0	24	-19	-17	21	5
C=C(C)COc1ccc(-c2ncnc(C(F)(F)F)c2-c2ccccc2)c(O)c1	-6	27*	-14	-12	17	3
O=C(NNC(=O)c1ccc(NC(=O)c2ccccc2)cc1)Nc1ccccc1	3	-4	6	6	0	1
O=[N+]([O-])c1ccc(S(=O)(=O)c2cccc(C(F)(F)F)c2)nc1	-2	46*	-2	-6	17	3
Oc1c(C(c2cccs2)N2CCN(c3ccccc3)CC2)sc2ncnn12 (stereo not drawn)	1	-3	-4	-1	3	2
CCCCCCCCn1c2c(c(=N)c3ccccc31)CCC2	-2	58*	-16	-19	48*	21
Cc1onc(-c2ccccc2)c1C(=O)NNC(=S)NC(=O)c1ccc2c(c1)OCO2	21	5	-10	-10	13	70*
C[N+](C)(C)CC/C=C1/c2ccccc2CSc2ccccc21	-12	96*	-26	-18	99*	0
O=C(NC1CCCCC1)NC1(C(=O)NCCCN2CCOCC2)CCCCC1	-2	-14	-5	-1	-7	0
COc1cccc(-c2csc(Nc3ccc(Oc4ccccc4)cc3)n2)c1	0	-7	1	-5	1	0
Cc1ccc(-c2csc(NC(=O)c3ccc4c(=O)n5c(nc4c3)CCCCC5)n2)cc1	2	0	8	23*	-2	2
CCCNS(=O)(=O)c1ccc(OCC(=O)Nc2ccc3c(c2)OCO3)cc1	-2	45*	-2	-9	5	-1
N#C/C(=C\c1cccnc1)c1ccccc1[N+](=O)[O-]	-3	6	1	-3	17	1
CCc1ccc(NC(=O)Cn2cc([N+](=O)[O-])nc2C)cc1	4	1	21*	1	-3	2
CC(=O)OCC(=O)[C@@]1(O)CC[C@H]2[C@@H]3CCC4=CC(=O)C=C[C@]4(C)[C@H]3[C@@H](O)C[C@@]21C	2	-1	2	3	-4	1
